Shown is part of a subset that was picked to be rich in hits.
CHOP UPR activ: activators of apoptotic CHOP UPR arm, primary screen, cell-based, CHO-CHOP luciferase reporter, luminescence, uHTS | activation, % at 10 µM | UPR activation; percent of tunicamycin response over DMSO baseline | AID 449763, 2010 | 330,000 tested, 0.34% active;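 active = at 10 µM dose, activation of 40% or more, normalized to positive control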;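 also: 100% = tunicamycin at 10 µg/mL and 0% = DMSO alone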
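Evaluation: % reporter activation, DMSO baseline versus tunicamycin full activation; System: CHO-CHOP luciferase reporter cell line; Input: 500 cells/well; Incubation: 6 h compound treatment, 37 °C; Measured by: Steady-Glo luciferase luminescence; Dosing: one dose, 10 µM in 0.5% DMSO; Buffer or medium: F12 medium, 10% FBS; Benchmarks: positive tunicamycin 10 µg/mL, negative DMSO alone.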
CHOP inh: inhibitors of CHOP promoter induction, primary screen, cell-based, unfolded protein response, luciferase reporter | CHO-K1 CHOP-promoter luciferase, tunicamycin-induced, 15-18 h | AID 2732, 2010 | 220,000 tested, 3.8% active | inhibition, % at 10 µM;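 active = compounds that reduced the stress-induced luciferase reporter signal by more than about 70% of percent inhibition, limit read from the data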;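 also: 0% = tunicamycin plus vehicle and 100% = wells without tunicamycin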
PvdQ inh: P. aeruginosa PvdQ acylase inhibitors, primary screen, biochemical, fluorescence, plate reader and imaging, single point; purified PvdQ acylase; inhibition, % at 10 µM; 340,000 tested, 0.063% active; in the data active = inhibition above about 30%, passing the limit was not always enough;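 also: 0% = vehicle neutral wells and 100% = reference inhibitor wells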
UPR XBP1 act: activators of adaptive XBP1 UPR arm, primary screen, cell-based, CHO-XBP1 luciferase reporter, luminescence, uHTS; 330,000 tested, 0.33% active; activation, % at 20 µM; IRE1-XBP1 UPR activation; percent of tunicamycin response, DMSO as zero; AID 463104, 2010;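 active = versus positive control, 20 µM dose yields 30% or more activation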;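 also: 100% = tunicamycin at 10 µg/mL and 0% = DMSO only wells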
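Material: CHO-XBP1 cells stably carrying IRE1-XBP1-driven luciferase reporter | Medium: F12 with 10% serum | Compound dosing: 20 µM single concentration, DMSO 1% | Incubation: Overnight seeding at 37 °C, 6 h compound treatment at 37 °C | Detection: Steady-Glo luminescence read | Read-out basis: % activation of reporter signal versus tunicamycin and DMSO controls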
Starred values were filed as active, the others as inactive; x = not tested or not shown.

SMILES	CHOP UPR activ	CHOP inh	PvdQ inh	UPR XBP1 act
Cc1cccc(NC(=O)CSc2nc3c([nH]c4ccccc43)c(=O)n2C)c1	9	79*	-9	18
CN1CCN(c2nc(-c3ccccn3)nc3ccccc23)CC1	-2	-30	-9	-2
Cc1cccc(CCNC(=O)c2cc(=O)[nH]c3ccc(Br)cc23)c1	-2	73*	x	-1
CCN(CC)c1ccc(/C=N/Nc2nc3ccccc3[nH]2)c(O)c1	13	83*	-6	24
NC(CCC(=O)O)C12CC3CC(CC(C3)C1)C2 (stereo not given)	-1	8	5	0
Cc1cccn2c(=O)c3cc(C(=O)NC4CCCC4)n(C)c3nc12	3	x	-5	7
Cc1ccc(OCC(=O)NC2CCCC(C)C2C)c([N+](=O)[O-])n1 (stereo not given)	-1	x	-6	0
O=C1Nc2ccccc2OC1CC(=O)N1CCN(c2cccc(C(F)(F)F)c2)CC1 (stereo not given)	-2	86*	-4	0
CCOC(=O)c1c(C)nc2ccc(Cl)cc2c1-c1ccccc1	0	82*	-16	-5
CCOc1ccc(-c2nc(CSCC(=O)NC3CCCc4ccccc43)c(C)o2)cc1 (stereo not given)	1	87*	-19	2
O=C(Nc1nc(-c2cccc3ccccc23)cs1)c1ccc2c(c1)S(=O)(=O)c1ccccc1C2=O	34	85*	-11	25
O=C(Nc1ccc([N+](=O)[O-])cc1)Nc1ccc(Cl)cc1F	2	23	7	5
O=C1CC(N2CCC(Cc3ccccc3)CC2)C(=O)N1CCc1ccccc1 (stereo not given)	-1	72*	6	-2
O=C(O)Cn1cc(/C=C/[N+](=O)[O-])c2ccccc21	-1	-16	-4	0
COc1cc2nc(Cl)nc(N3CCCCC3)c2cc1OC	-2	4	3	4
Cc1ccc(NC(=O)Nc2ccc(F)cc2)cc1Cl	4	67	2	3
C(=N\Nc1nc2ccccc2[nH]1)/c1cccc2nccnc12	8	71*	-11	15
O=C(CSc1nc(C2CC2)nc2ccccc12)N1CCCCC1	2	x	-12	-2
CCn1c(COc2cccc(C)c2C)nnc1SCC(=O)Nc1cc(C)on1	-1	-15	0	-2
CCOC(=O)Oc1ccc2oc(C)c(C(=O)OCCOC)c2c1	2	-24	5	1
COc1ccc(N2CCN(C(=O)COC(=O)c3ccc(CSC)o3)CC2)cc1	0	x	-7	-4
Cc1ccc(S(=O)(=O)N2CCCCC2)cc1NS(=O)(=O)c1cccc(C(=O)O)c1	1	23	-1	0
CCc1ccc(NC(=O)c2ccc3c(c2)C(=O)N(CCOC)C3Nc2ccc(CC)cc2)cc1 (stereo not given)	28	94*	-13	30
CCOC(=O)c1nn(-c2ccc(Cl)cc2)c2nnc(Cc3ccccc3)c(=O)n12	4	67	1	-1
COc1ccc(-c2nnc(NC(=O)c3ccc(S(=O)(=O)N4CCc5ccccc5C4)cc3)o2)cc1	10	71*	-8	0
SMILES	CHOP UPR activ	CHOP inh	PvdQ inh	UPR XBP1 act
O=S(=O)(NC1CCCCC1Nc1ccc(Cl)cc1)c1ccccc1 (stereo not given)	3	51	-21	-3
CCc1ccc(NC(=O)Cn2cccc2)cc1	-1	40	-7	2
Cc1ccc(OCCn2c(C)c(/C=N/n3cnnc3)c3ccccc32)cc1	0	81*	-9	5
Cc1nnc(SCc2nc(N)nc(Nc3ccccc3)n2)s1	0	-1	3	2
CC(C)n1c(SCCCc2ccccc2)nc2c1c(=O)[nH]c(=O)n2C	x	97*	-14	x
CCOc1ccc(OCc2ccc(C(=O)N3CCCC3)o2)cc1	2	-47	-26	-3
Cc1c(C(=O)Nc2ccc(F)cc2)oc2ccc(S(=O)(=O)N3CCC4(CC3)OCCO4)cc12	2	71*	-27	2
Cc1csc(NC(=O)c2cc3c(s2)-c2ccccc2OC3)n1	19	81*	-13	4
Cc1cc(OCC(=O)NC2CC2)c2c(C)c(C)c(=O)oc2c1	1	x	-13	5
CC(Sc1nc(-c2ccccc2)cc(C(F)(F)F)n1)C(=O)N1CCCC1 (stereo not given)	0	92*	-8	0
COc1cc(S(=O)(=O)NCCN2CCOCC2)c(OC)cc1Cl	0	78*	-9	1
COC(=O)C1=C(C)N(C)C(C)=C(C(=O)OC)C1c1ccc(Cl)cc1	-1	72*	-7	-2
Cc1csc(=Nc2ccccc2)n1Cc1ccco1	0	8	-18	0
O=C(CCN=C1NS(=O)(=O)c2ccccc21)NCc1ccccc1F	0	x	-2	-1
COc1ccc(C(=O)Nc2nc3c(s2)Cc2cc(OC)ccc2-3)cc1	0	13	-9	-4
CC(C)(C)NC(=S)NCc1ccncc1	-1	8	-11	2
O=S(=O)(NCc1ccc2c(c1)OCO2)c1ccc2c(c1)oc1ccccc12	0	95*	-14	-3
C[C@@H]1NC(=O)OC1c1ccco1 (stereo not given in full)	2	x	-1	2
Cc1cc(-n2c(SCC(=O)NCc3cccs3)nc3n[nH]c(C)c3c2=N)ccc1Cl	7	81*	-4	9
O=C(Cn1nc(-c2ccccc2)ccc1=O)Nc1ccc(-n2cnnn2)cc1	1	-19	-6	0
CC(/C=C/C(=O)c1ccc(C)cc1)=C\c1ccccc1	5	91*	-5	-2
N#Cc1c(NC(=O)CSc2nnnn2C2CCCC2)sc2c1CCCC2	-1	82*	-4	3
N#C/C(=C\c1ccc(O)c(O)c1)C(=O)N1CCc2ccccc21	175*	x	-2	11
Oc1ccc(-c2nccc(-c3ccc(Cl)cc3Cl)n2)cc1	2	80*	8	2
CCOc1nc2c(c(=O)n(C)c(=O)n2C)n1Cc1ccccc1Cl	1	31	-6	-3
